In ChEMBL document CHEMBL4680176, “Identification of DOT1L inhibitors by structure-based virtual screening adapted from a nucleoside-focused library” (Eur J Med Chem, 2020):
One block for each molecule: values may come before it. Activity calls are given as the source filed them. The rule behind the calls is not given here.

Tests used:
[1] = target: T1, Histone-lysine N-methyltransferase, H3 lysine-79 specific (Homo sapiens, UniProt Q8TEK3); assay: Inhibition of recombinant human N-terminal GST-tagged DOT1L (1 to 420 residues) expressed in Escherichia coli BL21 (DE3) using nucleosome as substrate incubated for 1 hr in presence of [3H]-SAM by liquid scintillation counting method
Summary of the method: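 GST-tagged DOT1L catalytic domain (1-420), expressed in E. coli BL21(DE3) and Ni-affinity purified, used at 125 nM. Compound added before SAM start; 1 hr at room temperature. Product captured on P81 filters, NaHCO3-washed, and counted by scintillation.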
Target sequence in this assay (Q8TEK3 whole entry, the tested form may be a part): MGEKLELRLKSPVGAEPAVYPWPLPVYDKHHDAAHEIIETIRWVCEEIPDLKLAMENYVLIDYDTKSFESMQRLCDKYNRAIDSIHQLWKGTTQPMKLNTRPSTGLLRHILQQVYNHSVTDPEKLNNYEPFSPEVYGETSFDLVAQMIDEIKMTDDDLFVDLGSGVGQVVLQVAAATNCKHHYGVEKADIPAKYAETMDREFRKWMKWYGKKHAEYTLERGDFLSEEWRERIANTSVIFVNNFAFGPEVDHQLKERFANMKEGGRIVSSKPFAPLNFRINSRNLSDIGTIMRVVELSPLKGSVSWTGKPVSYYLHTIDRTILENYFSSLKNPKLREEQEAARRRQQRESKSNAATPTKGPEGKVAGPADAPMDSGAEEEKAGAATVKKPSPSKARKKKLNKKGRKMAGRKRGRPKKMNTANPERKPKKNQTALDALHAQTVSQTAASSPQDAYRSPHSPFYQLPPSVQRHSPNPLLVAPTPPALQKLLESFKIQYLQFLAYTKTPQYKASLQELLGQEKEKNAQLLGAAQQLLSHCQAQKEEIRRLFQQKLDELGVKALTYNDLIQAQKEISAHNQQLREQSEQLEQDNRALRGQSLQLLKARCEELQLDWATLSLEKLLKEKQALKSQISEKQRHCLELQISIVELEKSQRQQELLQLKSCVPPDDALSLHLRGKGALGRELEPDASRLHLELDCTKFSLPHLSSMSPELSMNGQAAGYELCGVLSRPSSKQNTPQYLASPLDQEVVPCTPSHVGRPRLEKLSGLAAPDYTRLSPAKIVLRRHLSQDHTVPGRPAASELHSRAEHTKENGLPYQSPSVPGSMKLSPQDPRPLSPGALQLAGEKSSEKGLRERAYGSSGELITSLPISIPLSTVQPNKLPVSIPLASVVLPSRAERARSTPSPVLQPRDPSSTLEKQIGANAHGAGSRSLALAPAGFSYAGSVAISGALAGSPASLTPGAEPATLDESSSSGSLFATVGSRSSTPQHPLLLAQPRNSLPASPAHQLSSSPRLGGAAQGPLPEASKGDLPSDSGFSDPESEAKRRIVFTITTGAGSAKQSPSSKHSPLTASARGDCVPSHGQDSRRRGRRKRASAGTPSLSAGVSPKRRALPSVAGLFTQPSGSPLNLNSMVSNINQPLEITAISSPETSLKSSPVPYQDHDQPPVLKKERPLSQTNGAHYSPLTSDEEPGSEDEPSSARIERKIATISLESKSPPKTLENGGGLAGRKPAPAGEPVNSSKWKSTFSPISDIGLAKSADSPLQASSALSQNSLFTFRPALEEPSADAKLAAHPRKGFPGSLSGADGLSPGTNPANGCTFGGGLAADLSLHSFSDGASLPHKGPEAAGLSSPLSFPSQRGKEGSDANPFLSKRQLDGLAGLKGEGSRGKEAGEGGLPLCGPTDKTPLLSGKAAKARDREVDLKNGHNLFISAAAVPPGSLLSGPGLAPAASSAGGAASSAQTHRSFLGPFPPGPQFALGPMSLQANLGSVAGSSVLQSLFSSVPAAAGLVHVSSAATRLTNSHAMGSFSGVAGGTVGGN

[2] = target: T1, Histone-lysine N-methyltransferase, H3 lysine-79 specific; assay: Binding affinity to recombinant human N-terminal GST-tagged DOT1L (1 to 420 residues) expressed in Escherichia coli BL21 (DE3) assessed as increase in melting temperature at 100 uM incubated for 1 min by 1,8-ANS probe based thermal shift assay
Target sequence in this assay (Q8TEK3 whole entry, looked up, the tested form may be a part): as the sequence (Q8TEK3 whole entry, the tested form may be a part) above

[3] = target: T1, Histone-lysine N-methyltransferase, H3 lysine-79 specific; assay: Binding affinity to recombinant human N-terminal GST-tagged DOT1L (1 to 420 residues) expressed in Escherichia coli BL21 (DE3) assessed as increase in melting temperature at 100 uM incubated for 1 min by 1,8-ANS probe based thermal shift assay
Target sequence in this assay (Q8TEK3 whole entry, looked up, the tested form may be a part): as the sequence (Q8TEK3 whole entry, the tested form may be a part) above

[4] = target: T1, Histone-lysine N-methyltransferase, H3 lysine-79 specific; assay: Inhibition of recombinant human N-terminal GST-tagged DOT1L (1 to 420 residues) expressed in Escherichia coli BL21 (DE3) using histone as substrate incubated for 1 hr by MTase-glo based luminescence assay
Target sequence in this assay (Q8TEK3 whole entry, the tested form may be a part): as above

[5] = target: Protein arginine N-methyltransferase 3 (Homo sapiens, UniProt O60678); assay: Inhibition of recombinant human PRMT3 using histone H4 as substrate by hotspot assay; conditions: read-out: IC50
Protein arginine N-methyltransferase 3, sequence (O60678 whole entry): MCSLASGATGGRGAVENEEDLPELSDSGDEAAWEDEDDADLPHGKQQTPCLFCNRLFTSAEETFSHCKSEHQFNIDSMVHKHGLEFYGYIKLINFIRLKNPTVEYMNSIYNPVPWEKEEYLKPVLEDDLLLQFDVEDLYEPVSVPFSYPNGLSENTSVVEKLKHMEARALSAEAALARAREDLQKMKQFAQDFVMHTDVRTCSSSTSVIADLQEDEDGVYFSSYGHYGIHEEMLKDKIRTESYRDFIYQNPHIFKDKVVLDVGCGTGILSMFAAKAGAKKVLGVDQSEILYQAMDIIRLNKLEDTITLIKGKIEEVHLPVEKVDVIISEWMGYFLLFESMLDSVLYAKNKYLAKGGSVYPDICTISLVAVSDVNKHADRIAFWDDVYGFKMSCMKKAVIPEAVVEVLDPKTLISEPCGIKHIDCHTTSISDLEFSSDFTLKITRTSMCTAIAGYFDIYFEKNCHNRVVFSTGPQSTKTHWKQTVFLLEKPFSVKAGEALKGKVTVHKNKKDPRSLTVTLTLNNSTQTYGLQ

IC50 [1]: 85.3 µM
Activity [2]: Active
SMILES: Nc1ncnc2c1ncn2[C@@H]1O[C@H](C(=O)N2CCC[C@H]2C(=O)OCc2ccccc2)[C@@H](O)[C@H]1O

IC50 [1]: 90.4 µM
Activity [2]: Active
SMILES: Nc1ncnc2c1ncn2[C@@H]1O[C@H](CNCc2ccc(OCC(=O)Nc3nccs3)cc2)[C@@H](O)[C@H]1O

IC50 [1]: 677 µM
Activity [3]: Active
SMILES: O=C(Nc1ccn(CCCNCc2ccc3c(c2)OCO3)c(=O)n1)OCc1ccccc1

IC50 [1]: 120 µM
Activity [2]: Active
SMILES: Nc1ncnc2c1ncn2[C@@H]1O[C@H](CNCc2ccc(OCc3ccccc3)cc2)[C@@H](O)[C@H]1O

IC50 [1]: 710 µM
Activity [3]: Active
SMILES: O=C(Nc1ccn(CCCN2CCC(c3ccccc3)CC2)c(=O)n1)OCc1ccccc1

IC50 [1]: 130 µM
Activity [3]: Active
SMILES: Cc1ccc(NC(=O)c2ncn(CC(=O)NCc3nc4ccccc4[nH]3)n2)cc1C

Further lines, the molecule ahead of its results:

SMILES: Nc1ncnc2c1ncn2[C@@H]1O[C@H](CNC(=O)[C@@H](N)Cc2ccc(C(F)(F)F)cc2)[C@@H](O)[C@H]1O
IC50 [1]: 168 µM
Activity [2]: Active

SMILES: Cc1ccc(NC(=O)c2ncn(CC(=O)NCc3ccc4c(c3)OCO4)n2)cc1C
IC50 [1]: 82.9 µM
Activity [3]: Active
IC50 [4]: 40.8 µM

SMILES: Nc1ncnc2c1ncn2[C@@H]1O[C@H](CSCC[C@H](N)C(=O)O)[C@@H](O)[C@H]1O [S-ADENOSYLHOMOCYSTEINE]
IC50 [5]: 0.76 µM

SMILES: Cc1ccc(NC(=O)c2ncn(CC(=O)NCc3ccc4[nH]ncc4c3)n2)cc1C
IC50 [4]: 36.9 µM

SMILES: Cc1ccc2nc(NC(=O)c3ncn(CC(=O)NCc4ccc5c(c4)OCO5)n3)[nH]c2c1
IC50 [4]: 55.6 µM

SMILES: Cc1ccc(NC(=O)c2ncn(CC(=O)NCCn3cnc4[nH]ccc4c3=O)n2)cc1C
IC50 [4]: 138 µM

SMILES: Nc1ncnc2c1ccn2CCNC(=O)Cn1cnc(C(=O)NC2CCCCC2)n1
IC50 [4]: > 100 µM

SMILES: O=C(Cn1cnc(C(=O)NC2CCCCC2)n1)NCc1ccc2[nH]ncc2c1
IC50 [4]: > 100 µM

SMILES: O=C(Cn1cnc(C(=O)NC2CCCCC2)n1)NCc1ccc2c(c1)OCO2
IC50 [4]: > 100 µM

SMILES: Nc1ncnc2c1ncn2[C@@H]1O[C@H](CNCc2ccc(-c3cc(C(F)(F)F)ccc3Cl)o2)[C@@H](O)[C@H]1O
IC50 [1]: 32.4 µM
Activity [2]: Active

SMILES: CC(C)(C)c1ccc(NC(=O)c2ncn(CC(=O)NCc3ccc4c(c3)OCO4)n2)cc1
IC50 [4]: 23.5 µM

SMILES: Nc1ncnc2c1ncn2[C@@H]1O[C@H](CNC(=O)[C@@H](N)Cc2ccc(C(=O)c3ccccc3)cc2)[C@@H](O)[C@H]1O
IC50 [1]: 57 µM
Activity [2]: Active
